Laboratory results: ChEMBL document CHEMBL2429813, “Phomapyrrolidones A-C, antitubercular alkaloids from the endophytic fungus Phoma sp. NRRL 46751” (J Nat Prod, 2013)
Values after ≈ are worked out from the molar mass of the structure shown. Active and inactive are the calls of the source. The rule behind the calls is not given here.

Assays:
[1] = test system: MDA-MB-231; test: Cytotoxicity against human MDA-MB-231 cells at 5 uM after 72 hrs by Alamar blue assay; assay type: functional, cell-based
Outline: (§1)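 The human cancer cell panel was assayed by resazurin (alamarBlue) read-out, with 5.0 μM as the highest concentration tested and doxorubicin as the positive control. The procedure follows an earlier report.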

[2] = test system: PC-3M; test: Cytotoxicity against human PC3M cells at 5 uM after 72 hrs by Alamar blue assay; assay type: functional, cell-based; outline: as §1
[3] = test system: SF-268; test: Cytotoxicity against human SF268 cells at 5 uM after 72 hrs by Alamar blue assay; assay type: functional, cell-based; outline: as §1
[4] = test system: NCI-H460; test: Cytotoxicity against human NCI-H460 cells at 5 uM after 72 hrs by Alamar blue assay; assay type: functional, cell-based; outline: as §1
[5] = test system: MCF7; test: Cytotoxicity against human MCF7 cells at 5 uM after 72 hrs by Alamar blue assay; assay type: functional, cell-based; outline: as §1
[6] = test system: Vero; test: Cytotoxicity against African green monkey Vero cells after 72 hrs by MTS-PMS assay; assay type: cell-based; conditions: Chlorocebus sabaeus
Outline: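 Vero cells were assayed by MTS-PMS colorimetric read-out, with rifampin as the positive control. The procedure follows an earlier report. Values are given as IC50.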

[7] = test system: Mycobacterium tuberculosis; test: Antitubecular activity against Mycobacterium tuberculosis […] assessed as growth inhibition by low oxygen recovery assay; assay type: functional
Outline: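 Non-replicating M. tuberculosis […] under low-oxygen conditions, with growth assessed on recovery (LORA). Endpoint was MIC, in μg/mL with μM in parentheses. Rifampin and isonicotinylhydrazine were the positive controls.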

[8] = test system: Mycobacterium tuberculosis; test: Antitubecular activity against Mycobacterium tuberculosis […] assessed as growth inhibition after 4 days by microplate Alamar blue assay; assay type: functional; conditions: 96 h
Outline: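 Replicating M. tuberculosis […] cultures in microplate alamar blue (resazurin) format. MIC was read out and reported in μg/mL, with μM in parentheses. Rifampin and isonicotinylhydrazine served as positive controls.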

Structure (SMILES) | Activity [1] | Activity [2] | Activity [3] | Activity [4] | Activity [5] | IC50 [6] [µM] | MIC [7] [µg/mL] | MIC [8] [µg/mL]
CC1=C[C@@]2(C)C(=C(C)[C@H]3[C@H]4C[C@@H](C)C[C@@H](C)[C@@H]4[C@@H]4Oc5ccc(cc5)C[C@@H]5C(=O)NC(=O)[C@H]5C(=O)[C@H]2[C@H]43)[C@H]1C | inactive | inactive | inactive | inactive | inactive | 33.6 | 41.1 (≈ 77.9 µM) | 20.1 (≈ 38.1 µM)
CC1=C[C@@]2(C)C(=C(C)[C@H]3[C@H]4C[C@@H](C)C[C@@H](C)[C@@H]4[C@@H]4Oc5ccc(cc5)C[C@H]5C(=O)NC(=O)[C@@H]5C(=O)[C@H]2[C@H]43)[C@H]1C | inactive | inactive | inactive | inactive | inactive | 32.4 | 15.4 (≈ 29.2 µM) | 5.9 (≈ 11.2 µM)
CO[C@H]1/C=C/O[C@@]2(C)Oc3c(C)c(O)c4c(O)c(c(/C=N/N5CCN(C)CC5)c(O)c4c3C2=O)NC(=O)/C(C)=C\C=C\[C@H](C)[C@H](O)[C@@H](C)[C@@H](O)[C@@H](C)[C@H](OC(C)=O)[C@@H]1C [RIFAMPIN] |  |  |  |  |  | 132 | 0.1 (≈ 0.122 µM) | 0.07 (≈ 0.0851 µM)
NNC(=O)c1ccncc1 [ISONIAZID] |  |  |  |  |  |  | > 17.5 | 0.03 (≈ 0.219 µM)
CC1=C[C@@]2(C)C(=C(C)[C@H]3[C@H]4C[C@@H](C)C[C@@H](C)[C@@H]4[C@@H]4Oc5ccc(cc5)C[C@@H]5C(=O)N(C)C(=O)[C@H]5C(=O)[C@H]2[C@H]43)[C@H]1C | inactive | inactive | inactive | inactive | inactive | 145 | > 100 | > 100
CC1=C[C@@]2(C)C(=C(C)[C@H]3[C@H]4C[C@@H](C)C[C@@H](C)[C@@H]4[C@@H]4Oc5ccc(cc5)CC5(O)NC(=O)C6(O[C@H]56)C(=O)[C@H]2[C@H]43)[C@H]1C (some centres not stated) | inactive | inactive | inactive | inactive | inactive | 35.7 | 13.4 (≈ 24.6 µM) | 5.2 (≈ 9.56 µM)
